Measurements taken from ChEMBL document CHEMBL1157723, “Synthesis and anti-viral activity of azolo-adamantanes against influenza A virus” (Bioorg Med Chem, 2010).
Converted amounts (≈) assume the structure as drawn.

Columns and labels:
[1] = system: Influenza A virus; assay: Antiviral activity against Influenza A virus (A/Puerto Rico/8/34(H1N1)) infected in MDCK cells assessed as virus yield after 48 hrs end-point dilution method; format: functional, organism-based; conditions: A/Puerto Rico/8/1934(H1N1)
How it was run: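 MDCK monolayers were exposed to serial twofold compound dilutions in MEM with 2 mM arginine, 2 mM glutamine and 2 µg/mL trypsin for 1 h at 37 °C, then infected and cultured 48 h at 36 °C. Supernatant was tested by hemagglutination with 1% chicken erythrocytes (1 h, room temperature) and titre by end-point dilution. ED50 is the concentration decreasing virus production […].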

[2] = Selectivity index, ratio of CTD50 for MDCK cells to EC50 for Influenza A virus (A/Puerto Rico/8/34(H1N1)); format: toxicity, cell-based; conditions: dog, read-out: Selectivity Index
How it was run: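 Ratio of CTD50 (MDCK, MTT after 48 h) to ED50 (PR8 yield in MDCK by hemagglutination end-point titration after 48 h at 36 °C), both from twofold dilution series.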

[3] = system: MDCK; assay: Cytotoxicity against MDCK cells after 48 hrs by MTT assay; format: cell-based, Canis lupus familiaris; conditions: dog
How it was run: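 MDCK cells were grown to monolayer in MEM with 5% fetal calf serum and washed with serum-free MEM. Compounds came from 5 mg/ml DMSO stocks as twofold dilutions of 1000–1 µg/ml in MEM, 48 h at 37 °C. After PBS washes, MTT (0.5 mg/ml) was added for 60 min at 37 °C, the deposit dissolved in DMSO and OD read at 535 nm. CTD50 is the concentration reducing viability 50%.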

| Structure (SMILES) | EC50 [1] [µg/mL] | selectivity ratio [2] | Activity [3] [µg/mL] |
| --- | --- | --- | --- |
| CC(N)C12CC3CC(CC(C3)C1)C2 (stereo unspecified) [RIMANTADINE] | 5 (≈ 27.9 µM) | 12 | 60 |
| CC(N)C12CC3CC(C1)CC(n1cnc(Cl)n1)(C3)C2.Cl (stereo unspecified) | 15 | 9 | 140 |
| Clc1ncn(C23CC4CC(CC(C4)C2)C3)n1 | 59 (≈ 248 µM) | 10 | 583 |
| CCc1nnn(C23CC4CC(CC(C(C)N)(C4)C2)C3)n1.Cl (stereo unspecified) | 6 | 50 | 299 |
| Cc1nnn(C23CC4CC(CC(C(C)N)(C4)C2)C3)n1.Cl (stereo unspecified) | 8 | 30 | 242 |
| [S-]c1n[n+](C23CC4CC(CC(C4)C2)C3)nn1-c1ccccc1 | 130 (≈ 416 µM) | 2 | 300 |
| CCOC(=O)Cc1nnn(C23CC4CC(CC(N)(C4)C2)C3)n1.Cl | 18 | 7 | 127 |
| c1nnn(C23CC4CC(CC(C4)C2)C3)n1 | 56 (≈ 274 µM) | 5 | 253 |
| Cc1nnn(C23CC4CC(CC(C4)C2)C3)n1 | 77 (≈ 353 µM) | 7 | 569 |
| O=C(O)c1nn(C23CC4CC(CC(C4)C2)C3)cc1Br | 300 (≈ 922 µM) | 1 | 443 |
| Cl.NC12CC3CC(C1)CC(n1ncnn1)(C3)C2 | 22 | 25 | 552 |
| c1ncn(C23CC4CC(CC(C4)C2)C3)n1 | 77 (≈ 379 µM) | 5 | 358 |
| Cc1nn(C23CC4CC(CC(C4)C2)C3)c(C)c1N | 100 (≈ 408 µM) | 6 | 600 |
| Cc1nnn(C23CC4CC(CC(N)(C4)C2)C3)n1.Cl | 13 | 16 | 213 |
| OC12CC3CC(C1)CC(N=C=S)(C3)C2 | 150 (≈ 717 µM) | > 3 | > 500 |
| O=C(O)Cc1nnn(C23CC4CC(CC(C4)C2)C3)n1 | 71 (≈ 271 µM) | > 7 | > 500 |

| Structure (SMILES) | EC50 [1] [µg/mL] | selectivity ratio [2] | Activity [3] [µg/mL] |
| --- | --- | --- | --- |
| S=c1[nH]nnn1C12CC3CC(CC(C3)C1)C2 | 15 (≈ 63.5 µM) | 11 | 167 |
| CC(N)C12CC3CC(C1)CC(n1ncnn1)(C3)C2.Cl (stereo unspecified) | 23 | 18 | 423 |
| CC(N)C12CC3CC(C1)CC(n1cnc([N+](=O)[O-])n1)(C3)C2.Cl (stereo unspecified) | 120 | 1 | 131 |
| NC1N=NC(Cc2nnn(C34CC5CC(CC(C5)C3)C4)n2)=N1 (stereo unspecified) | 0.09 (≈ 0.3 µM) | 2 | 0.18 |
| OC12CC3CC(C1)CC(n1nn[nH]c1=S)(C3)C2 | 8 (≈ 31.7 µM) | 18 | 146 |
| c1nnnn1C12CC3CC(CC(C3)C1)C2 | 11 (≈ 53.8 µM) | 25 | 281 |
| CCn1n[n+](C23CC4CC(CC(C4)C2)C3)nc1[S-] | 3 (≈ 11.3 µM) | 41 | 125 |
| Cc1ncn(C23CC4CC(CC(C(C)N)(C4)C2)C3)n1.Cl.Cl (stereo unspecified) | 62 | 15 | 960 |
| Sc1nnnn1-c1ccccc1 | > 200 | < 1 | 151 |
| O=S(=O)([O-])O.c1ccc(-n2n[n+](C34CC5CC(CC(C5)C3)C4)nc2SC23CC4CC(CC(C4)C2)C3)cc1 | 57 | 5 | 289 |
| CCc1nnn(C23CC4CC(CC(N)(C4)C2)C3)n1.Cl | 25 | 10 | 262 |
| O=c1[nH]nnn1-c1ccccc1 | 294 (≈ 1810 µM) | 3 | > 1000 |
| CCOC(=O)Cc1nnn(C23CC4CC(CC(C4)C2)C3)n1 | 232 (≈ 799 µM) | 4 | > 1000 |
| Cl.NC12CC3CC(C1)CC(n1cncn1)(C3)C2 | 123 | 12 | 1489 |
| Cl.NC12CC3CC(C1)CC(n1cnc(Br)n1)(C3)C2 | 111 | 6 | 620 |
| CCCCOC(=O)Cc1nnn(C23CC4CC(CC(C4)C2)C3)n1 | > 1 | < 1 | < 1 |
